Measured values: ChEMBL document CHEMBL4002546, “Evaluation of 7-arylaminopyrazolo[1,5-a]pyrimidines as anti-Plasmodium falciparum, antimalarial, and Pf-dihydroorotate dehydrogenase inhibitors” (Eur J Med Chem, 2017)

Columns and labels:
[1] = Selectivity index, ratio of MLD50 for african green monkey BGM cells to IC50 for chloroquine-resistant Plasmodium falciparum W2 infected in human A+ erythrocytes by SYBR Green based fluorescence assay; type: toxicity, cell-based
Plasmodium falciparum [2] = assay: Inhibition of N-terminally truncated Plasmodium falciparum SUMO-tagged DHODH (159 to 569 residues) expressed in Escherichia coli BL21(DE3) assessed as residual activity at 50 uM using L-dihydroorotate as substrate by DCIP-based colorimetric assay relative to control
Summary of the method: (§1)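 Recombinant PfDHODH expressed in E. coli BL21(DE3) from a SUMO-His construct, IPTG-induced. Purified by Ni-NTA, then ULP1 tag cleavage, then size exclusion. Activity measured as continuous DCIP reduction at 600 nm over 60 s at 25 °C. Reaction: 50 mM Tris pH 8.15, 150 mM KCl, 0.1% Triton X-100, 1 mM L-dihydroorotate, 100 µM CoQ₀, 60 µM DCIP, 50 nM enzyme. Four replicates per concentration; activity relative to no-inhibitor control. IC50 from nonlinear fit.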

Plasmodium falciparum [3] = assay: Antiplasmodial activity against chloroquine-resistant Plasmodium falciparum W2 infected in human A+ erythrocytes assessed as inhibition of [3H]-hypoxanthine incorporation after 42 hrs by beta counting method; type: functional, cell-based
Summary of the method: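 W2 parasites cultured at 37 °C in A+ human erythrocytes in RPMI 1640 with 10% A+ human serum, under low O2 (3% O2, 5% CO2). Compound dilutions were tested at 1% parasitemia and 1% haematocrit. [3H]-hypoxanthine uptake was read by beta counting after 42 h. IC50 was derived by curve fitting relative to drug-free controls.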

[4] = Selectivity index, ratio of MLD50 for african green monkey BGM cells to IC50 for chloroquine-resistant Plasmodium falciparum W2 infected in human A+ erythrocytes by [3H]-hypoxanthine incorporation assay; type: toxicity, cell-based; details: read-out: Selectivity Index
[5] = Solubility of the compound at >100 uM; type: physicochemical
[6] = biological target: Dihydroorotate dehydrogenase (quinone), mitochondrial (Homo sapiens) (UniProt Q02127); assay: Inhibition of recombinant human DHODH assessed as residual activity at 50 uM using L-dihydroorotate as substrate by DCIP-based colorimetric assay relative to control
Summary of the method: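 Recombinant human DHODH at 20 nM final, in 50 mM Tris pH 8.15 with 150 mM KCl and 0.1% Triton X-100. Substrate was 1 mM L-dihydroorotate, with CoQ0 as acceptor and DCIP as dye. DCIP reduction was followed at 610 nm for 60 s at 25 °C, against a no-enzyme reference. Four replicates per concentration; activity is % of the uninhibited control.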

Plasmodium falciparum [7] = assay: Antiplasmodial activity against chloroquine-resistant Plasmodium falciparum W2 infected in human A+ erythrocytes after 48 hrs by SYBR Green based fluorescence assay; type: functional, cell-based; details: W2, 48 h
Summary of the method: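 W2 parasites kept at 37 °C in A+ human red cells in RPMI 1640 with 10% A+ human serum, under 3% O2/5% CO2/91% N2. Serial dilutions were run at 0.5% parasitemia and 2% haematocrit for 48 h at 37 °C. Cells were lysed in Tris/EDTA/saponin/Triton buffer with SYBR Safe for 30 min in the dark, then read at ex 485/em 535 nm. IC50 was curve-fitted against drug-free controls.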

[8] = Cytotoxicity against African green monkey BGM cells assessed as lethality after 24 hrs by neutral red dye based assay; type: cell-based; details: chlorocebus aethiops, read-out: MLD50
Summary of the method: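 BGM monkey kidney cells grown in RPMI 1640 with 10% heat-inactivated foetal serum and gentamicin. Cells were seeded at 1 × 10⁵ cells/mL and left 18 h to adhere. Compounds were added across a 1000–1 dilution range for 24 h at 37 °C in 5% CO2. Cells took up neutral red for 2 h, were fixed with formaldehyde/CaCl2 and extracted with alcohol-acetic acid, then read at A540. Viability is % of untreated cells; MLD50 was calculated from this.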

Plasmodium falciparum [9] = assay: Antiplasmodial activity against chloroquine-resistant Plasmodium falciparum W2 infected in human A+ erythrocytes by HRP2 detection based ELISA; type: functional, cell-based
Summary of the method: (§2)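 W2 blood-stage culture in A+ human erythrocytes in RPMI 1640 with 10% A+ human serum at 37 °C, under 3% O2/5% CO2. Growth was read with monoclonal antibodies against histidine- and alanine-rich protein II (HRPII). IC50 was estimated by curve fitting against drug-free controls.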

Plasmodium falciparum [10] = assay: Antiplasmodial activity against chloroquine-resistant/mefloquine-sensitive Plasmodium falciparum W2 infected in human A+ erythrocytes assessed as inhibition of parasite growth by HRP2 detection based assay; type: functional, cell-based; summary of the method: as §2
Plasmodium berghei [11] = assay: (§3) Antimalarial activity against Plasmodium berghei NK65 infected in mouse assessed as reduction in parasitemia at 5 mg/kg, po administered daily for 3 consecutive days starting 24 hrs post inoculum challenge containing parasitized red blood cells measured on day 7 by giemsa staining based microscopic method; type: functional
Summary of the method: (§4)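 P. berghei NK65 maintained by weekly blood passage. Mice inoculated i.p. with 1 × 10⁶ infected erythrocytes, randomized after ~24 h into groups of five. Oral dosing at 5 mg/kg once daily for 3 days, freshly diluted in 3% DMSO in RPMI; vehicle and amodiaquine controls. Parasitemia read on Giemsa-stained, methanol-fixed tail-blood thin smears. Inhibition is relative to untreated mice, taken as 100% growth.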

[12] = Inhibition of N-terminally truncated Plasmodium falciparum SUMO-tagged DHODH (159 to 569 residues) expressed in Escherichia coli BL21(DE3) using L-dihydroorotate as substrate by DCIP-based colorimetric assay; summary of the method: as §1
Plasmodium berghei [13] = assay: as §3, with “11” for “7”; type: functional; summary of the method: as §4
Plasmodium berghei [14] = assay: as §3, with “9” for “7”; type: functional; summary of the method: as §4
Plasmodium berghei [15] = assay: as §3, with “5” for “7”; type: functional; summary of the method: as §4
[16] = Selectivity index, ratio of MLD50 for african green monkey BGM cells to IC50 for chloroquine-resistant Plasmodium falciparum W2 infected in human A+ erythrocytes by HRP2 ELISA assay; type: toxicity, cell-based; details: read-out: Selectivity Index

Chain of Dihydroorotate dehydrogenase (quinone), mitochondrial (Homo sapiens) (Q02127 whole entry): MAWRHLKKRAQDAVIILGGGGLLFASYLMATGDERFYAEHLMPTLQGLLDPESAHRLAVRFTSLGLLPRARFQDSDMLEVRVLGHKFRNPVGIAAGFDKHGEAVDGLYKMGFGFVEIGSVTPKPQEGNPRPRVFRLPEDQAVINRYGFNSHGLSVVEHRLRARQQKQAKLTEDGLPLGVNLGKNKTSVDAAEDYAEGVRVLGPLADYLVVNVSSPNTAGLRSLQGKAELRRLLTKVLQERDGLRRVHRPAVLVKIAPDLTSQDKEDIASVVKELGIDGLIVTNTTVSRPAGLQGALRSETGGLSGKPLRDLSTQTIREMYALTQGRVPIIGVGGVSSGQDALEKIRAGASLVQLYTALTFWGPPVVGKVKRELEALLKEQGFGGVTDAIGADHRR

Compound | selectivity ratio [1] | Activity (Plasmodium falciparum [2]) | IC50 (Plasmodium falciparum [3]) | selectivity ratio [4] | solubility [5] | Activity [6] | IC50 (Plasmodium falciparum [7]) | CC50 at 24 h [8] | IC50 (Plasmodium falciparum [9]) | IC50 (Plasmodium falciparum [10]) | inhibition in vivo at 5 mg/kg (Plasmodium berghei [11]) | IC50 [12] | inhibition in vivo at 5 mg/kg (Plasmodium berghei [13]) | inhibition in vivo at 5 mg/kg (Plasmodium berghei [14]) | inhibition in vivo at 5 mg/kg (Plasmodium berghei [15]) | selectivity ratio [16]
COc1cc(Nc2cc(C(F)(F)F)nc3cc(C)nn23)cc(OC)c1 | > 330 | 77% | 8.6 µM | > 330 | Insoluble | 104% | 8.6 µM | > 2840 µM | – | – | – | – | – | – | – | –
Cc1cc(Nc2ccccc2)n2nc(C(F)(F)F)cc2n1 | – | 88% | > 171 µM | – | – | 113% | – | 856 µM | > 171 µM | – | – | – | – | – | – | –
CCN(CC)CCCC(C)Nc1cc(C)nc2nc(C(F)(F)F)nn12 (configuration not stated) | – | – | – | – | – | – | – | – | – | 39 µM | – | – | – | – | – | –
Cc1cc2nc(C(F)(F)F)cc(Nc3ccc4ccccc4c3)n2n1 | 234 | 60% | 10 µM | 234 | Insoluble | 101% | 10 µM | 2340 µM | – | – | 1% | 0.16 µM | 29% | 4% | 25% | –
CCN(CC)Cc1cc(Nc2ccnc3cc(Cl)ccc23)ccc1O [AMODIAQUINE] | – | 79% | 0.006 µM | – | – | – | 0.006 µM | – | – | – | 100% | > 400 µM | 100% | 100% | 100% | –
Cc1cc(Nc2ccccc2C(F)(F)F)n2nc(C(F)(F)F)cc2n1 | – | 48% | 50 µM | 4.6 | – | 93% | – | 228 µM | 44.4 µM | – | – | – | – | – | – | 5.1
Cc1cc(Nc2ccc(Cl)cc2)n2nc(C(F)(F)F)cc2n1 | – | 52% | 50.3 µM | 1.3 | – | 121% | – | 67.5 µM | 67.5 µM | – | – | 23 µM | – | – | – | 1
COc1cc(Nc2cc(C)nc3cc(C(F)(F)F)nn23)cc(OC)c1 | – | 57% | > 142 µM | – | – | 95% | – | 256 µM | > 142 µM | – | – | > 400 µM | – | – | – | –
Cc1cc(Nc2ccc(Cl)cc2)n2nc(C)cc2n1 | – | 74% | 25.7 µM | 22 | – | 95% | – | 566 µM | 23.5 µM | – | – | – | – | – | – | 24.1
COc1ccc(Nc2cc(C)nc3nc(C(F)(F)F)nn23)cc1 | – | – | – | – | – | – | – | – | – | 0.4 µM | – | – | – | – | – | –
COc1cc(Nc2cc(C)nc3cc(C)nn23)cc(OC)c1 | – | 42% | 26.8 µM | 7 | – | 80% | – | 188 µM | 21.5 µM | – | – | > 400 µM | – | – | – | 8.7
Cc1cc2nc(C(F)(F)F)cc(Nc3ccccc3)n2n1 | 15.2 | 77% | 17.1 µM | 15.2 | Insoluble | 122% | 17.1 µM | 261 µM | – | – | – | – | – | – | – | –
FC(F)(F)c1cc(Nc2cc(Cl)cc(Cl)c2)n2nc(C(F)(F)F)nc2n1 | – | – | – | – | – | – | – | – | – | 12.3 µM | – | – | – | – | – | –
Cc1cc(Nc2ccc(C(F)(F)F)cc2)n2nc(C(F)(F)F)cc2n1 | – | 33% | 47.2 µM | 2.3 | – | 95% | – | 108 µM | 30.6 µM | – | – | > 100 µM | – | – | – | 3.5
Cc1cc(Nc2ccc3ccccc3c2)n2nc(C)cc2n1 | 79.6 | 41% | 5.1 µM | 79.6 | Insoluble | 71.9% | 5.1 µM | 406 µM | – | – | 40% | 4 µM | 65% | 53% | 50% | –
Cc1cc(Nc2ccc(C(F)(F)F)cc2)n2nc(C)cc2n1 | – | 34.3% | 15.7 µM | 5.4 | – | 88% | – | 85 µM | 8.5 µM | – | – | 24 µM | – | – | – | 10
Cc1cc(Nc2ccccc2C(F)(F)F)n2nc(C)cc2n1 | – | 94% | 42.5 µM | 2.5 | – | 96% | – | 105 µM | 49 µM | – | – | – | – | – | – | 2.1
Cc1cc(Nc2ccc3ccccc3c2)n2nc(C(F)(F)F)nc2n1 | – | 37% | – | 18.5 | – | – | – | 425 µM | – | – | – | 0.7 µM | – | – | – | 18.5
Cc1cc(Nc2ccc3ccccc3c2)n2nc(C(F)(F)F)cc2n1 | 468 | 67.5% | 1.2 µM | 468 | Insoluble | 56.8% | 1.2 µM | 561 µM | – | – | 61% | 6 µM | 59% | 47% | 50% | –
Cc1cc(Nc2ccccc2)n2nc(C)cc2n1 | – | 66% | 67.2 µM | 4.7 | – | 104% | – | 315 µM | 92.4 µM | – | – | – | – | – | – | 3.4
